Source: publication PMC8769552 (Science Advances, 2022)
Values belong to the molecule of their own block, whether it stands above or below them.

Assays:
[1] = system: HEK293T whole-cell lysates; experiment: Fluorogenic lysate deacylase assay; format: biochemical, human; details: 37°C, 60 min; for conversion of AMC substrate by whole-cell lysate: substrate 50 μM, lysate 30 μg per well, NAD+ 500 μM, tris buffer, n = 4
HeLa cells = experiment: Histone lactylation and acetylation in HeLa cells after inhibitor treatment; format: cell-based, human; details: 5-hour treatment, TMP195 5 μM, NAM 10 mM; for global histone lactylation levels: sodium butyrate 2 mM, TSA 1 μM, apicidin 1 μM
Outline: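 HeLa cells treated 5 h with pan-HDAC inhibitors (2 mM or 1 μM), HDAC1–3-selective inhibitor (1 μM), class IIa-selective inhibitor (5 μM) or pan-sirtuin inhibitor (10 mM). Histone lactylation and acetylation by Western blot: blocked in 3% BSA/TBST 1 h at RT, primary antibody overnight at 4°C, LI-COR secondary 1:10,000 for 1 h, Odyssey imaging.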

HDAC3 = format: biochemical, human; details: acid-extracted histones from HeLa cells, recombinant HDAC3
Outline: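 Histones acid-extracted from HeLa cells (hypotonic sucrose/Triton wash, no-salt EDTA/EGTA step, 0.2 M H2SO4 overnight at 4°C, 20% TCA precipitation). 20 μg histones incubated with 0.2 μg recombinant human HDAC at 37°C for 1 or 4 h in tris buffer (50 mM tris/Cl, 137 mM NaCl, 2.7 mM KCl, 1 mM MgCl2, pH 8). Stopped by boiling 5 min in loading buffer; Western blot readout.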

HDAC1–3 = experiment: Fluorogenic substrate screening assay; format: biochemical, human; details: substrate 50 μM, HDACs 50 nM, tris buffer, 37°C, 60 min; n = 2
HDAC1 = HDAC1 (Homo sapiens, UniProt Q13547); experiment: Fluorogenic Michaelis-Menten assay; format: biochemical; details: K(D-la) versus K(L-la), Ac-LGK-AMC; stated for HDAC1/2
HDAC1, sequence (Q13547 whole entry): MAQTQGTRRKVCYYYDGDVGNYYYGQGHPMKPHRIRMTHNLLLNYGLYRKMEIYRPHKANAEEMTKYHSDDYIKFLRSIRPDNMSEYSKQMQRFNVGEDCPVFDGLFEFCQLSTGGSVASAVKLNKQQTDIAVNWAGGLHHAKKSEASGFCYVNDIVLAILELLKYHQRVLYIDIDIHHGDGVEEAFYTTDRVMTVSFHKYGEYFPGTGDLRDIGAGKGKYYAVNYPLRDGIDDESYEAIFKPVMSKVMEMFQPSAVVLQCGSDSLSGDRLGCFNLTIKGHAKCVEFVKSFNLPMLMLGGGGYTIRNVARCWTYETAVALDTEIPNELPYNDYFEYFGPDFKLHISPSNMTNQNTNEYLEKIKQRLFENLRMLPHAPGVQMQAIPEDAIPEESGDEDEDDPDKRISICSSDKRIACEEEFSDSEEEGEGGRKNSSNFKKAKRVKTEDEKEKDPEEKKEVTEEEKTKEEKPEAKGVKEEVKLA

HDAC2 = experiment: Fluorogenic Michaelis-Menten assay; format: biochemical, human; details: K(D-la) versus K(L-la), Ac-LGK-AMC; stated for HDAC1/2
HDAC3/NCoR2 = HDAC3/NCoR2 (Homo sapiens, UniProt O15379+Q9Y618); experiment: Fluorogenic Michaelis-Menten assay; format: biochemical; details: K(D-la) versus K(L-la), Ac-LGK-AMC
HDAC3/NCoR2, sequence (O15379 whole entry): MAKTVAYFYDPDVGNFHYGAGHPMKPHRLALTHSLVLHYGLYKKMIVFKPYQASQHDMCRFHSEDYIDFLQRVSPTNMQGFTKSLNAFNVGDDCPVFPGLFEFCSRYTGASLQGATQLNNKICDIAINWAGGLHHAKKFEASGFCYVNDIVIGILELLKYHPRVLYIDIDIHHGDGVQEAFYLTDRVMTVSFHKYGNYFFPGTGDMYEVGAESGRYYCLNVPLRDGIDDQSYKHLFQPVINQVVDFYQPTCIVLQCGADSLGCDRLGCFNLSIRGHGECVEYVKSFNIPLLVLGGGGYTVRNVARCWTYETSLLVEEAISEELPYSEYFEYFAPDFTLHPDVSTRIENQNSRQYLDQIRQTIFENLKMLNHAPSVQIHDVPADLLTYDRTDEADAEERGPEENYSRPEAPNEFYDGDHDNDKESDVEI
HDAC3/NCoR2, sequence (Q9Y618 389-480 partner limits assumed): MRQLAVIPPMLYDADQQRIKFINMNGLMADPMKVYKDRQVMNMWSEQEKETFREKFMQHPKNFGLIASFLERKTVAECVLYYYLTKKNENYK

Molecule: NC(=O)c1cccnc1 [NAM, nicotinamide]
effect of inhibitor on lysate deacylation of 1a–c ([1]; NAM 10 mM, substrates 50 μM): did not substantially change the outcome of the deacylation events
histone Kac levels (HeLa cells): does not affect histone Kac levels
global histone lactylation levels (HeLa cells): failed to affect histone lactylation levels substantially

Molecule: CC(C)(CNC(=O)c1cccc(-c2noc(C(F)(F)F)n2)c1)c1coc(-c2ccccc2)n1 [TMP195]
histone Kac levels (HeLa cells): lack of effect
global histone lactylation levels (HeLa cells): failed to affect histone lactylation levels substantially

Molecule: CC(/C=C/C(=O)NO)=C\[C@@H](C)C(=O)c1ccc(N(C)C)cc1 [TSA, trichostatin A]
inhibition of HDAC3-mediated decrease of global histone lactylation (HDAC3): could be inhibited
global histone lactylation levels (HeLa cells): increased global histone lactylation levels

Molecule: CCC(=O)CCCCC[C@@H]1NC(=O)[C@H]2CCCCN2C(=O)[C@H]([C@@H](C)CC)NC(=O)[C@H](Cc2cn(OC)c3ccccc23)NC1=O [apicidin]
inhibition of HDAC3-mediated decrease of global histone lactylation (HDAC3): could be inhibited
global histone lactylation levels (HeLa cells): enhanced lactylation

Molecule: CCCC(=O)[O-].[Na+] [sodium butyrate]
global histone lactylation levels (HeLa cells): increased global histone lactylation levels

Molecule: Ac-Ala-Pro-Arg-Lys(D-La)-AMC [1c]
conversion of AMC substrate by whole-cell lysate [1]: converted to a larger extent than its K(L-la) counterpart

Molecule: Ac-Ala-Pro-Arg-Lys(L-La)-AMC [1b]
conversion of AMC substrate by whole-cell lysate [1]: able to remove the lactyl modifications, albeit to a lower extent than the corresponding Kac modification

deacylase activity (AMC release) (HDAC1–3): measurable activity
Molecule: Ac-Gln-Pro-Lys-Lys(L-La)-AMC [4b]

fold higher kcat/KM for 2c than for 2b (HDAC1): > 6 fold
fold higher kcat/KM for 2c than for 2b (HDAC2): > 6 fold
fold higher kcat/KM for 2c than for 2b (HDAC3/NCoR2): 3.5 fold
Molecule: Ac-Leu-Gly-Lys(D-La)-AMC [2c]
